Holding throughout (assay type): functional
For assay [1], the species on record is Rattus norvegicus. Kind of assay: Hypolipidemic effects(plasma TG) in male rats. A digest of the protocol:
(§1)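 Male rats, 10 per group, fed 7 days on chow with 10% fat (5.5% added peanut oil), 1.5% cholesterol and 0.1% cholic acid. Oral gavage on days 4-7 in 4% acacia, usually 50 mg/kg daily. Fasted overnight, killed day 8, atrial blood into EDTA. Plasma cholesterol, TG and HDL cholesterol (after MnCl2/heparin precipitation) by Autoanalyzer. % change vs controls, Student's t test.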

The species named for assay [2] is Rattus norvegicus. Kind of assay: Hypolipidemic effects(plasma cholesterol) in male rats. A digest of the protocol:
as §1

Assay [3] deals with Rattus norvegicus. As to the kind of experiment: Hypolipidemic effects (low-density lipoprotein (LDL) cholesterol) in male rats; Compound was screening orally at 50 mg/Kg. An outline of the steps: as §1
The species entered for assay [4] is Rattus norvegicus. Kind of assay: Hypolipidemic effects(liver weight) in male rats. A digest of the protocol:
as §1

The test system of assay [5] is Rattus norvegicus. Kind of assay: Hypolipidemic effects (high-density lipoprotein (HDL) cholesterol) in male rats; Compound was screening orally at 50 mg/Kg. A digest of the protocol:
as §1

Consider `COC(=O)C(C)(C)CCCOc1cc(OCCCC(C)(C)C(=O)OC)c(C(C)(C)C)cc1C(C)(C)C`, for which the Change in the assay filed under Rattus norvegicus [1], in the assay listed under Rattus norvegicus [2], with Rattus norvegicus [3], in the assay listed under Rattus norvegicus [4] and in the assay with Rattus norvegicus [5] was 0% throughout.
Turning to `CC(C)(CCCOc1ccc(OCCCC(C)(C)C(=O)O)c(C(O)c2ccccc2)c1)C(=O)O` (configuration not stated), the Change is 27% in the assay listed under Rattus norvegicus [1]; -17% in the assay filed under Rattus norvegicus [2]; -42% in the assay with Rattus norvegicus [3]; 16% in the assay filed under Rattus norvegicus [4]; 410% with Rattus norvegicus [5].
For the compound `COC(=O)C(C)(C)CCCOc1cccc(OCCCC(C)(C)C(=O)OC)c1NC(C)=O`, the Change in the assay filed under Rattus norvegicus [1], in the assay listed under Rattus norvegicus [2], with Rattus norvegicus [3], in the assay filed under Rattus norvegicus [4] and in the assay with Rattus norvegicus [5] was 0% throughout.
Take `CC(C)(CCCOc1ccc(-c2ccc(OCCCC(C)(C)C(=O)O)cc2)cc1)C(=O)O`: the Change is given as 0% in the assay filed under Rattus norvegicus [1], -30% in the assay listed under Rattus norvegicus [2], 15% in the assay filed under Rattus norvegicus [4] and 138% in the assay on Rattus norvegicus [5].
On to `COC(=O)C(C)(C)CCCOc1cc(C(C)(C)C)c(OCCCC(C)(C)C(=O)OC)cc1C(C)(C)C`, for which the Change is on record as -15% in the assay filed under Rattus norvegicus [1], 0% in the assay listed under Rattus norvegicus [2], 0% in the assay filed under Rattus norvegicus [4] and 0% in the assay on Rattus norvegicus [5].
Consider `CC(C)(CCCCOc1ccc(OCCCCC(C)(C)C(=O)O)c(-c2ccccc2)c1)C(=O)O`, for which the Change is given as 0% in the assay filed under Rattus norvegicus [1]; -49% in the assay filed under Rattus norvegicus [2]; -53% in the assay with Rattus norvegicus [3]; 8% in the assay filed under Rattus norvegicus [4]; 51% with Rattus norvegicus [5].
Regarding `CC(C)(CCCOc1cccc(OCCCC(C)(C)C(=O)O)c1)C(=O)O`, the Change in the assay listed under Rattus norvegicus [1] was 0%; in the assay listed under Rattus norvegicus [2] it was -52%; in the assay listed under Rattus norvegicus [4], 17%; in the assay on Rattus norvegicus [5], 294%.
For the compound `COC(=O)C(C)(C)CCCOc1ccc(Cl)c(OCCCC(C)(C)C(=O)OC)c1`, the Change in the assay filed under Rattus norvegicus [1] is listed as 0%; in the assay filed under Rattus norvegicus [2], -42%; in the assay with Rattus norvegicus [3], 80%; in the assay listed under Rattus norvegicus [4], 8%; with Rattus norvegicus [5], 37%.
On to `C/C=C/c1cc(OCCCC(C)(C)C(=O)OC)ccc1OCCCC(C)(C)C(=O)OC`, for which the Change is given as -31% in the assay filed under Rattus norvegicus [1]; -39% in the assay listed under Rattus norvegicus [2]; -66% in the assay with Rattus norvegicus [3]; 29% in the assay filed under Rattus norvegicus [4]; 268% in the assay on Rattus norvegicus [5].
Regarding `CC(C)(CCCOc1ccc(OCCCC(C)(C)C(=O)O)c(-c2ccc(Cl)cc2Cl)c1)C(=O)O`, the Change in the assay listed under Rattus norvegicus [1] is on record as -20%; in the assay listed under Rattus norvegicus [2], -45%; with Rattus norvegicus [3] it was -54%; in the assay listed under Rattus norvegicus [4] it was 0%; with Rattus norvegicus [5], 64%.
The matching figures for `CCC(O)c1cc(OCCCC(C)(C)C(=O)O)ccc1OCCCC(C)(C)C(=O)O` (configuration not stated): 0%, 0%, -62%, 34% and 947%.
Consider `COC(=O)C(C)(C)CCCOc1ccc(C=O)c(OCCCC(C)(C)C(=O)OC)c1`, for which the Change is recorded as 0% in the assay listed under Rattus norvegicus [1]; -18% in the assay filed under Rattus norvegicus [2]; -30% with Rattus norvegicus [3]; 11% in the assay filed under Rattus norvegicus [4]; 79% with Rattus norvegicus [5].
As to `COC(=O)C(C)(C)CCCOc1ccccc1OCCCC(C)(C)C(=O)OC`, the Change was -30% in the assay filed under Rattus norvegicus [1], -40% in the assay filed under Rattus norvegicus [2], 0% in the assay listed under Rattus norvegicus [4] and 0% in the assay on Rattus norvegicus [5].
On to `CC(C)(CCCOc1ccc(OCCCC(C)(C)C(=O)O)c(-c2ccccc2Cl)c1)C(=O)O`, for which the Change is listed as 38% in the assay filed under Rattus norvegicus [1]; 0% in the assay listed under Rattus norvegicus [2]; -38% in the assay on Rattus norvegicus [3]; 23% in the assay listed under Rattus norvegicus [4]; 480% in the assay on Rattus norvegicus [5].
The matching figures for `COc1ccc(-c2cc(OCCCC(C)(C)C(=O)O)ccc2OCCCC(C)(C)C(=O)O)cc1`: -30%, -30%, -38%, 0% and 52%.
As for `COC(=O)C(C)(C)CCCOc1ccc(OCCCC(C)(C)C(=O)OC)c(-c2nnco2)c1`, the Change in the assay listed under Rattus norvegicus [1] is 0%; in the assay listed under Rattus norvegicus [2], -26%; with Rattus norvegicus [3], -33%; in the assay filed under Rattus norvegicus [4], 11%; in the assay on Rattus norvegicus [5] it was 31%.
For `COC(=O)C(C)(C)CCCOc1cccc(OCCCC(C)(C)C(=O)OC)c1C`, the Change in the assay listed under Rattus norvegicus [1] was -15%; in the assay listed under Rattus norvegicus [2], -37%; in the assay filed under Rattus norvegicus [4] it was 33%; with Rattus norvegicus [5], 385%.
Regarding `CC(C)(CCCOc1ccc(OCCCC(C)(C)C(=O)Oc2ccc(C(C)(C)C)cc2)cc1)C(=O)Oc1ccc(C(C)(C)C)cc1`, the Change in the assay filed under Rattus norvegicus [1], in the assay filed under Rattus norvegicus [2], in the assay on Rattus norvegicus [3], in the assay listed under Rattus norvegicus [4] and with Rattus norvegicus [5] was 0% each time.
For the compound `COC(=O)C(C)(C)CCCOc1cc(C)c(OCCCC(C)(C)C(=O)OC)cc1C`, the Change in the assay listed under Rattus norvegicus [1] is 27%; in the assay listed under Rattus norvegicus [2], -30%; in the assay on Rattus norvegicus [3] it was -64%; in the assay listed under Rattus norvegicus [4], 14%; with Rattus norvegicus [5], 688%.
Consider `CCCCCCCCCCCCc1ccc(OCCCC(C)(C)C(=O)O)cc1OCCCC(C)(C)C(=O)O`, for which the Change in the assay filed under Rattus norvegicus [1] was 0%; in the assay listed under Rattus norvegicus [2], 0%; in the assay with Rattus norvegicus [3], -12%; in the assay filed under Rattus norvegicus [4] it was 0%; in the assay on Rattus norvegicus [5], 0%.
Regarding `Cc1cc(OCCCC(C)(C)C(=O)O)c(C)c(C)c1OCCCC(C)(C)C(=O)O`, the Change in the assay filed under Rattus norvegicus [1] is recorded as 42%; in the assay listed under Rattus norvegicus [2] it was -37%; in the assay filed under Rattus norvegicus [4], 21%; in the assay with Rattus norvegicus [5], 165%.
On to `CC(C)(CCCOc1ccc(OCCCC(C)(C)C(=O)OCc2cccnc2)c(-c2ccccc2)c1)C(=O)OCc1cccnc1`, for which the Change in the assay filed under Rattus norvegicus [1] is 0%; in the assay filed under Rattus norvegicus [2], 63%; in the assay with Rattus norvegicus [3], 0%; in the assay filed under Rattus norvegicus [4] it was 19%; in the assay on Rattus norvegicus [5], 594%.
Turning to `COC(=O)C(C)(C)CCCOc1cc(C)cc(OCCCC(C)(C)C(=O)OC)c1`, the Change in the assay filed under Rattus norvegicus [1] is reported as -53%; in the assay filed under Rattus norvegicus [2], -62%; in the assay filed under Rattus norvegicus [4], 18%; with Rattus norvegicus [5], 262%.
Regarding `COC(=O)C(C)(C)CCCOc1ccc(OCCCC(C)(C)C(=O)OC)c(C2CCCCC2)c1`, the Change was -24% in the assay filed under Rattus norvegicus [1]; -49% in the assay filed under Rattus norvegicus [2]; -54% in the assay on Rattus norvegicus [3]; 6% in the assay listed under Rattus norvegicus [4]; 35% in the assay on Rattus norvegicus [5].
As to `CC(C)(CCCOc1ccc(Sc2ccc(OCCCC(C)(C)C(=O)O)cc2)cc1)C(=O)O`, the Change was 20% in the assay filed under Rattus norvegicus [1], -35% in the assay listed under Rattus norvegicus [2], 0% in the assay filed under Rattus norvegicus [4] and 0% with Rattus norvegicus [5].
With `COC(=O)C(C)(C)CCCOc1ccc(OCCCC(C)(C)C(=O)OC)c(C(C)=O)c1`, the Change in the assay filed under Rattus norvegicus [1] is 20%; in the assay filed under Rattus norvegicus [2], 0%; in the assay with Rattus norvegicus [3] it was -39%; in the assay filed under Rattus norvegicus [4], 21%; in the assay on Rattus norvegicus [5] it was 381%.

These data come from ChEMBL document CHEMBL1122242, “Phenylenebis(oxy)bis[2,2-dimethylpentanoic acid]s: agents that elevate high-density lipoproteins” (1983).
